Experimental findings from article PMC5403476 (International Journal of Molecular Medicine, 2017) are described below.

Residues, ends and D or L forms follow the SMILES beside them.

Common to all, as to type: cell-based, human
Series [1] concerns EA.hy926 cells. As to the kind of experiment: Cell viability by MTT assay. The conditions noted are these: 62.5, 125 and 250 µM, up to 250 µM; presence or absence of Ang II (1 µM); 24 h. The essentials: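 EA.hy926 cells were grown in DMEM with 10% FBS, penicillin and streptomycin at 37°C in 5% CO2. Cells were treated with Ang II (1 µM) plus test compound (62.5, 125 or 250 µM) for 24 h at 37°C, then with MTT for 4 h. Plates were spun and formazan was dissolved in DMSO, read at 540 nm. Data are mean ± SD of at least 3 experiments, compared by unpaired t-test.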

The test system of series [2] is p38 MAPK phosphorylation in EA.hy926 cells. In words: Phosphorylation of p38 MAPK by western blot. Particulars: 30 min. The essentials:
(§1)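 Ang II-stimulated EA.hy926 cells were lysed for 60 min in Tris/EDTA/NP-40 buffer with phosphatase and protease inhibitors, and protein was measured by BCA. Each lane took 40 µg protein on SDS-PAGE, transferred to nitrocellulose and blocked 2 h in 5% milk/TBS-T. Primary antibodies (1:1,000) were applied overnight at 4°C and secondaries at 1:3,000, with ECL detection and densitometry. Data are mean ± SD, at least 3 experiments.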
For orientation: In western blotting, separated proteins are transferred to a membrane and probed.

Series [3] concerns ET-1 expression in Ang II-stimulated EA.hy926 cells. As to the kind of experiment: ET-1 expression by western blot. The conditions noted are these: 24 h. The essentials:
as §1

Series [4] has as its system ERK phosphorylation in EA.hy926 cells. As to the kind of experiment: Phosphorylation of ERK by western blot. Particulars: 30 min. The essentials:
as §1

Series [5] has as its system intracellular ROS in Ang II-stimulated EA.hy926 cells. As to the kind of experiment: Intracellular ROS generation. Particulars: Ang II alone (1 µM, 30 min), compared with the untreated cells. The gist of the method: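 Cells were seeded for 24 h, then pre-treated with test compound for 30 min. Ang II (1 µM) was added for a further 30 min at 37°C. Cells were loaded with 40 µM carboxy-DCFH-DA, and DCF fluorescence plus DAPI were imaged by fluorescence microscopy.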

In series [6] the test system is JNK phosphorylation in EA.hy926 cells. As to the kind of experiment: Phosphorylation of JNK by western blot. Particulars: 30 min. The essentials: as §1
Series [7] concerns iNOS expression in Ang II-stimulated EA.hy926 cells. As to the kind of experiment: iNOS expression by western blot. Particulars: 24 h. The essentials:
as §1

In series [8] the test system is NO production in Ang II-stimulated EA.hy926 cells. In words: NO production. Particulars: Ang II alone (1 µM, 24 h), compared with the untreated cells. The essentials: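 EA.hy926 cells were incubated with test compound and Ang II for 24 h. Nitrite in the medium was taken as the NO indicator. Medium was mixed 1:1 with Griess reagent (1% sulfanilamide, 0.1% naphthylethylenediamine dihydrochloride in 2.5% phosphoric acid) for 10 min at room temperature and read at 540 nm, with fresh medium as blank. Data are mean ± SD, at least 3 experiments.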

Turning to `CSCC[C@H](NC(=O)[C@@H](N)[C@@H](C)O)C(=O)N[C@@H](CCC(=O)O)C(=O)N1CCC[C@H]1C(=O)NCC(=O)N[C@@H](CCCCN)C(=O)N1CCC[C@H]1C(=O)O` [purified peptide, Thr-Met-Glu-Pro-Gly-Lys-Pro] (H-TMEPGKP-OH), the “cytotoxic effect (MTT)” value in series [1] is listed as “No significant toxic effects”.

For “angiotensin II (DRVYIHPF; Angiotensin-2; UniProt P01019 25-32, looked up) [Ang II]”, the “phosphorylated p38 MAPK, Ang II alone” value in series [2] was “elevated”. In addition, in series [3], the “ET-1 expression, Ang II alone” value is “markedly increased”. Also, in series [4], the “phosphorylated ERK, Ang II alone” value is “elevated”. Moreover, in series [5], the “ROS fluorescence intensity, Ang II alone” value is “increased markedly”. In addition, in series [6], the “phosphorylated JNK, Ang II alone” value was “elevated”. For the same compound, the “iNOS expression, Ang II alone” value in series [7] is “markedly increased”. Besides, the “NO generation, Ang II alone” value in series [8] is recorded as “markedly induced NO generation”.
